This is a sample that favours compounds with a hit; in the whole collection about 12% have one here.
WT yeast gro inh: growth inhibition of WT yeast, mitochondrial fusion screen; 2.1% of 190,000 active; mitochondrial fusion phenotypic screen, WT strain; inhibition, % at 10 µM; in the data active means inhibition above about 58%; tested in S. cerevisiae
Cl transport mod: KCC2 (human) Cl- transport modulation. KCC2 cells, thallium flux FluoZin-2 fluorescence. B-score of Tl+ flux slope (higher = more flux/activation; lower = inhibition) at 10 µM. 2.2% of 190,000 active. AID 1456;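 active means thallium flux slope and its plate-corrected score both differing from the plate sample mean at a set confidence after two filtering rounds, in either direction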;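 further: slope of fluorescence scaled to starting intensity during 10 to 20 s after thallium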
Target sequence (Q9H2X9 whole entry, looked up): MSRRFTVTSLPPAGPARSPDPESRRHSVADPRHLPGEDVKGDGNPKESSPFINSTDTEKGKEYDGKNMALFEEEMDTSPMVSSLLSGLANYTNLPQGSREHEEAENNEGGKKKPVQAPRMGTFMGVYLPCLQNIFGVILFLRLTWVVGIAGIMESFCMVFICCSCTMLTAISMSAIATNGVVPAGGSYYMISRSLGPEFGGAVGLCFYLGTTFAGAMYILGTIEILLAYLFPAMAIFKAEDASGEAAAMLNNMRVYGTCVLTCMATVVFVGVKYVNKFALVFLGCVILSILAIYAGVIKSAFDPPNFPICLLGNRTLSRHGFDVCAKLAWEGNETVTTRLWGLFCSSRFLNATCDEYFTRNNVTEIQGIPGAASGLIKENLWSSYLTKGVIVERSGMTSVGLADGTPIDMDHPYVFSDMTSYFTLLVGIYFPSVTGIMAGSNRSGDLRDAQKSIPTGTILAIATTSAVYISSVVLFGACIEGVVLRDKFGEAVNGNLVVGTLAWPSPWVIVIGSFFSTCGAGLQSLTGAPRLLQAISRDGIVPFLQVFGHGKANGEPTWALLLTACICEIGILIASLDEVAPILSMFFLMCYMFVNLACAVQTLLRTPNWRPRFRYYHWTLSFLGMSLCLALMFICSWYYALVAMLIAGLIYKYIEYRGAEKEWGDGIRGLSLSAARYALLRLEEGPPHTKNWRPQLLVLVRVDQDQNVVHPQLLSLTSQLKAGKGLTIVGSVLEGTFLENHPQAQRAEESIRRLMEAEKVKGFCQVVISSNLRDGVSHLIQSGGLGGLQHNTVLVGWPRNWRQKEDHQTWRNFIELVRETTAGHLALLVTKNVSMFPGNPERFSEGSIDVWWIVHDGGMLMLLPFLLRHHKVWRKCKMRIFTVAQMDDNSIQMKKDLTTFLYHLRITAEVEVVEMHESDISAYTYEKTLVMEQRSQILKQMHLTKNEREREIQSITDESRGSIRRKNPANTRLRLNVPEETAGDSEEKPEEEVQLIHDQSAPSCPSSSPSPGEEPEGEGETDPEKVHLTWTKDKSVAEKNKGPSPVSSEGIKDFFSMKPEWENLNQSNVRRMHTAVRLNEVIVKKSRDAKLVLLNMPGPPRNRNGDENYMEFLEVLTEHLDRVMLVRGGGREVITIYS
ROMK mod: modulators of human ROMK potassium channel; P48048; Tet-inducible ROMK, thallium flux fluorescence; actives lie on both sides; B-score at 10 µM; 2% of 130,000 active; AID 1918;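 active means signal ratio slope over the read window, or its plate-corrected B-score, at least 3 SD from the plate mean, either direction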;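 further: B-score of the F/F0 ratio slope over 7 to 12 s after thallium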
Diaphorase inh: counter-screen for diaphorase-based assays: diaphorase inhibitors and chemical oxidizers; diaphorase resazurin-to-resorufin fluorescence, NADH, 16 min; bacterial (C. kluyveri) enzyme, not human; inhibition, % at 20 µM; 0.69% of 190,000 active;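 active means primary screen inhibition at 20 µM above a set limit, cut at about 50% in these data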;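 further: plate controls were DMSO with full reaction for no effect and wells lacking NADH for full effect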
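Assay system: diaphorase enzyme from Clostridium kluyveri. Quantity: enzyme working solution with 0.14 U/mL diaphorase. Schedule: reaction incubation of 16 min at room temperature. Technique: resorufin fluorescence, excitation 544 nm, emission 590 nm. Controls: No-NADH positive control and DMSO neutral control.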
L major viab: reduces viability of Leishmania major promastigotes; resazurin fluorescence viability; inhibition, % at 10 µM; 9% of 200,000 active; AID 1063; in the data active means inhibition above about 50%;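 further: promastigotes grown with compound for 44 hours at 28 °C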
Diaphorase act: diaphorase activation or chemical reduction counter-screen | Diaphorase/resazurin coupled assay, resorufin fluorescence, 16 min; active compounds read high; 1 = vehicle wells, 0 = NADH-free wells | activation factor at 20 µM | 0.005% of 190,000 active | AID 1229;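 active means diaphorase activity raised at least twofold by the compound at 20 µM; inactive means activation factor below 2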
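Material: purified diaphorase enzyme from Clostridium kluyveri / Medium: HEPES pH 7.4 buffer with MgCl2 and Tween 20 / Schedule: enzyme reaction of 16 min at room temperature / Measured by: resorufin fluorescence, excitation 544 nm, emission 590 nm / Evaluation: rise in resorufin formation, marking diaphorase activation or chemical reduction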
Numbers without * were called inactive; / = no result given.

SMILES	WT yeast gro inh	Cl transport mod	ROMK mod	Diaphorase inh	L major viab	Diaphorase act
NNc1nc2c(F)cc(F)cc2s1	41	0.84	/	11	95*	0.9
CCCCc1ccc(NS(=O)(=O)c2cccs2)cc1	0	0.65	/	19	14	0.8
NS(=O)(=O)c1cccc(NC(=O)COC(=O)Cc2ccc(Cl)cc2)c1	-12	-0.066	-0.04	9	-3	0.9
CC(=O)Nc1ccc(NC(=O)C2CCCN2C(=O)Nc2ccc(F)c([N+](=O)[O-])c2)cc1 (stereo not given)	-21	-0.77	0.77	1	-9	1
CCOC(=O)CS(=O)(=O)c1nc(-c2ccc(F)cc2)cc(C(F)(F)F)n1	7	-2.6	/	15	-3	0.9
O=C(C1CCCCC1)N1CCN(c2ccnc3cc(Cl)ccc23)CC1	/	-1.3	-0.35	/	/	/
CC1=CC2=NC(=O)/C(=C\c3cc(C)n(-c4cccc(Cl)c4)c3C)C(=N)N2O1	9	-0.056	-0.51	16	-3	0.8
Cc1nn(-c2ccc([N+](=O)[O-])cc2)c2c1C(c1cccc(Br)c1)N1C(=N2)C(=O)Nc2ccccc21 (stereo not given)	9	-0.71	0.51	12	77*	0.9
COc1cc([N+](=O)[O-])ccc1NC(=S)NC(=O)CC(C)(C)C	6	0.57	0.77	0	7	1
CN(c1cccc(NC(=O)CN(c2cccc(Cl)c2)S(=O)(=O)c2ccccc2)c1)S(C)(=O)=O	0	-2.9	/	25	22	0.8
O=C(CN1CCN(C2CCCCC2)CC1)Nc1ccc(Br)cc1	-7	0.43	-0.23	2	88*	1
CCN(CC)CCN1C(=O)C(=O)/C(=C(/O)c2c(C)[nH]c(C(=O)OC)c2C)C1c1ccc(C)o1 (stereo not given)	/	-0.0064	/	/	/	/
O=[N+]([O-])c1ccc(C2=NCCO2)cc1	/	-0.014	/	/	/	/
Cc1cc(N2C(=O)C=CC2=O)c([N+](=O)[O-])cc1C	62*	-0.53	-0.86	20	23	0.8
CCN(CC)c1ccc(S(=O)(=O)N2CCOCC2)cc1NC(=O)CN1CCc2ccccc2C1	43	-0.22	0.13	-2	17	1
O=C(CN1CCN(C/C=C/c2ccccc2)CC1)Nc1cc([N+](=O)[O-])ccc1Cl	18	0.78	-0.37	16	56*	0.8
CCN1CCN(CCOc2ccccc2OCc2ccccc2)CC1	5	0.18	-0.58	-1	9	1
CC(=O)Nc1nc(NC(=O)/C=C/c2ccccc2)n(-c2ccccc2)n1	4	0.88	0.12	6	95*	0.9
Cc1cc(C)c(NC2=NS(=O)(=O)c3ccccc32)c(C)c1	3	/	0.081	16	-2	0.8
O=C(NC1CC1)c1ccc(CN(c2ccccc2)S(=O)(=O)c2ccccc2)cc1	1	0.55	0.98	11	58*	0.9
CC1(C)Cc2c(sc(NC(=O)c3ccc4ncsc4c3)c2C(N)=O)C(C)(C)N1	-9	-0.59	-0.057	-1	78*	1
O=C(CSc1nnc(CCc2ccccc2)n1-c1ccc(Cl)cc1)NCc1ccccc1	21	-1.6	-2.3	9	100*	0.9
Cc1ccc(NC2=CC(=O)C(=O)c3ccccc32)cc1	65*	0.58	/	20	99*	0.8
NCC(O)COCCC12CC3CC(CC(C3)C1)C2 (stereo not given)	40	0.88	-0.55	8	16	0.9
O=P(OC1CCCCC1)(OC1CCCCC1)C(O)c1ccc(Cl)cc1Cl (stereo not given)	15	1.2	0.057	13	52*	0.9
SMILES	WT yeast gro inh	Cl transport mod	ROMK mod	Diaphorase inh	L major viab	Diaphorase act
COc1cccc(CC2(CO)CCN(Cc3ccc4cccc(F)c4n3)CC2)c1	-7	/	0.018	18	80*	0.8
O=C(Nc1ccc2c(c1)OC1(CCCC1)O2)C1CC1	22	-1.7	/	13	0	0.9
O=C1CCCC2=C1C(c1ccc(Cl)cc1)N1C(=O)CCSC1=N2 (stereo not given)	-15	1	/	15	-2	0.8
COc1ccccc1NC(=O)/C=C1\NC(=O)CS1	-2	0.57	0.062	12	88*	0.9
CCOC(=O)C1(Cc2ccccc2)CCCN(C2CCCC2)C1 (stereo not given)	-15	-0.32	-1.2	7	76*	0.9
c1cncc(-c2nc(NCCCN3CCOCC3)c3c4c(sc3n2)CCC4)c1	2	0.39	-1.3	-30	68*	1.3
Cc1ccc(C)c(OCC(=O)Nc2ccc3c(c2)OCO3)c1	-3	1	/	23	82*	0.8
COc1ccccc1CNC(=S)Nc1cc(C)ccc1C	66*	-1.5	-1.8	16	30	0.8
O=C(Nc1ccc(N2CCN(C(=O)c3ccccc3)CC2)cc1)c1ccc([N+](=O)[O-])o1	29	0.98	0.18	3	101*	1
CCC(CO)n1c(SCc2cc([N+](=O)[O-])cc3c2OCOC3)nc2ccccc2c1=O (stereo not given)	53	-1.3	/	22	81*	0.8
Cc1cnc(CN2CCCC(C(=O)c3ccc4c5c(cccc35)CC4)C2)[nH]1 (stereo not given)	51	-0.16	0.26	14	99*	0.9
CC1=NN(c2ccccc2)C(=O)/C1=C/C=C/c1ccccc1	8	0.098	0.37	14	100*	0.9
O=C(O)C1C2C=CC(C2)C1C(=O)N1CCN(C/C=C/c2ccccc2)CC1 (stereo not given)	-11	0.92	/	6	88*	0.9
COc1ccc(-c2cc(C(F)(F)F)nc(SCCC(=O)N3CCN4CCCC4C3)n2)cc1 (stereo not given)	-3	-0.58	/	5	55*	0.9
CCOC(=O)CNS(=O)(=O)c1cc(-c2n[nH]c(=O)c3ccccc23)ccc1C	-34	/	0.47	0	5	1
Cc1cccc(NC(=O)CC2Nc3cccc4cccc(c34)NC2=O)c1 (stereo not given)	-7	/	/	68*	2	0.3
COc1ccc(N2CCN(Cc3nc4scc(-c5cccs5)c4c(=O)[nH]3)CC2)cc1	16	-0.43	0.78	6	-10	0.9
Cc1cc[n+](CC(=O)c2ccc(NC(=O)c3ccccc3)cc2)c2ccccc12	61*	-0.71	-0.0067	-17	6	1.2
CCN1C(=O)N(C(C)=O)C2C1N(C(C)=O)C(=O)N2C(C)=O (stereo not given)	8	0.061	-0.042	9	-6	0.9
COc1ccc2c(=O)c3c(=O)n(Cc4ccco4)c(C(C)C)nc3oc2c1	7	-1.5	/	17	9	0.8
CC1CCCC(NC(=O)C2CCN(S(=O)(=O)N3CCCCC3)CC2)C1C (stereo not given)	10	0.71	0.66	14	-4	0.9
CCOc1ccc(N2C(=O)C3ON(c4ccccc4)C(c4cccs4)C3C2=O)cc1 (stereo not given)	-11	0	0.24	/	-7	/
Cc1cccc(-c2noc(CCCOc3ccc(Cl)cc3Cl)n2)c1	36	0.11	0.011	17	-5	0.8
COc1cccc(/C=N/NC(=O)c2ccc(=O)n(C)c2)c1O	20	0.28	-0.017	8	81*	0.9
Cc1cc(NCCCN2CCOCC2)n2ncc(-c3ccccc3)c2n1	6	/	-0.18	10	32	0.9
